Laboratory results taken from publication PMC4872389 (The American journal of Chinese medicine, 2016).

How the values were obtained:
[1] = rat, in vivo; cited from earlier work
[2] = Plasma and tissue D, DA, DOH after sub-chronic dietary AGN exposure; type: in vivo, male C57BL/6J mice; details: for Terminal-bleed plasma level by HPLC-UV: 0.5% and 1% AGN diet, 6 weeks, all but one mouse; for concentration at 6 weeks: male, C57BL/6J, mouse, oral
How it was run: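 Male C57BL/6J mice, 6 weeks old, 10 per group, were fed AIN-93M diet containing 0.5% or 1% (w/w) AGN extract ad libitum for 6 weeks. Terminal plasma was taken by cardiac puncture (heparin) under anesthesia, 1–4 pm. Tissues were homogenized in 4 volumes of water. Samples were extracted with ethyl acetate and analyzed by HPLC-UV, with D and DA quantitated together. Values are mean ± SE, n=5.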

[3] = test system: cytochrome p450 (Cyp); details: orally administered general Cyp inhibitor; ref Zhang et al., 2015b; cited from earlier work
[4] = Plasma and tissue D, DA, DOH after a single gavage dose of D/DA; type: in vivo, male C57BL/6 mice
How it was run: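 Male C57BL/6 mice, 6–7 weeks old, 5 per group, got one gastric gavage of 3 mg D/DA (1.8 mg D + 1.2 mg DA) in 0.3 mL of 10% ethanol/20% PEG400/3.3% Tween80/66.7% USP 5% dextrose. Plasma (cardiac puncture, heparin) and tissues were collected at time points over 24 h. Water homogenates (ice bath) were extracted with ethyl acetate. Analysis was HPLC-UV, except prostate by UHPLC-MS/MS.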

[5] = Plasma, tissue and urine pyranocoumarins after repeated i.p. AGN; type: in vivo, CD-1 mice; details: 3 h after last i.p. injection of AGN
How it was run: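 CD-1 mice, 8–10 weeks old, 6 per sex per group, were kept on AIN-93M diet. They received i.p. vehicle or AGN extract at 100, 200 or 300 mg/kg in 0.3 mL, six days/week for 4 weeks, with dose adjusted weekly to body weight. Blood and organs were taken 3 h after the last injection. Extracts were made with ethyl acetate and analyzed by HPLC-UV; n=4~6 per dose group.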

[6] = adipose, single gavage 3 mg D/DA
[7] = kidney, single gavage 3 mg D/DA
[8] = male, C57BL/6, mouse, plasma, po, 3 mg
[9] = prostate, single gavage 3 mg D/DA

Compound	Reported safe dose [1]	Terminal-bleed plasma level by HPLC-UV [2]	Increase of prostate retention on blocking Cyp activities [3]	Cmax [4, 6]	Cmax ([4]; brain, single gavage 3 mg D/DA)	Cmax [4, 7]	Cmax ([4]; liver, single gavage 3 mg D/DA)	Cmax ([4]; lung, single gavage 3 mg D/DA)	Cmax [4, 8]	Tmax ([4]; male, C57BL/6, mouse, po, 3 mg)	Cmax [4, 9]	Content in liver, lung, kidney and brain relative to plasma [5]	concentration at 6 weeks ([2]; brain)	concentration at 6 weeks ([2]; kidney)	concentration at 6 weeks ([2]; liver)	concentration at 6 weeks ([2]; lung)	concentration at 6 weeks ([2]; plasma, 0.5 % AGN in diet)	concentration at 6 weeks ([2]; plasma, 1 % AGN in diet)	concentration at 6 weeks ([2]; prostate)
CC(C)=CC(=O)O[C@H]1Cc2cc3ccc(=O)oc3cc2OC1(C)C [D, decursin]	250 mg D/kg	below limit of detection	2 orders of magnitude	1.75 µmol/kg	1.00 µmol/kg	0.42 µmol/kg	0.38 µmol/kg	0 µmol/kg	0.38 µM	1 h	4.90 µmol/kg								
CC1(C)Oc2cc3oc(=O)ccc3cc2C[C@@H]1O [DOH, decursinol]				28.5 µmol/kg	23.3 µmol/kg	50.4 µmol/kg	47.8 µmol/kg	31.6 µmol/kg	39.8 µM	1 h	46.4 µmol/kg	lower than its plasma level	2.97 µM	14.4 µM	41.1 µM	3.33 µM	0.99 ± 0.11 µM	2.44 ± 0.52 µM	12.8 µM
C/C=C(/C)C(=O)O[C@H]1Cc2cc3ccc(=O)oc3cc2OC1(C)C [DA, decursinol angelate]		below limit of detection	2 orders of magnitude	7.26 µmol/kg	1.78 µmol/kg	5.51 µmol/kg	2.95 µmol/kg	3.13 µmol/kg	0.76 µM	1 h	14.80 µmol/kg								
